Experimental data taken from the EternaBench riboswitch data.

System: MS2 coat protein
Assay: apparent Kd, MS2 coat protein; higher = weaker binding; RNA-MaP array; FMN 200 µM where present
Summary of the method: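 The titrant was SNAP-549-labelled MS2 coat protein, run from 0.7 or 1.5 nM in doubling steps to 3 µM. It was applied to designs transcribed by stalled E. coli RNA polymerase on Illumina sequencing-chip clusters, without ligand first and then with constant ligand, in 100 mM Tris-HCl pH 7.5, 80 mM KCl, 4 mM MgCl2, BSA, DTT, yeast tRNA and Tween-20. The apparent Kd is the median of filtered per-cluster binding-curve fits, with green signal normalised to red-channel RNA signal and control-cluster median Fmax.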

[1] = designed as: OFF switch for flavin mononucleotide, no ligand
[2] = ligand present: flavin mononucleotide, designed as: OFF switch for flavin mononucleotide
[3] = designed as: ON switch for flavin mononucleotide, no ligand
[4] = ligand present: flavin mononucleotide, designed as: ON switch for flavin mononucleotide

Sequence: AUGCUAGUGUGAGGAUAUCAACAUGAGGAUCACCCAUGUUGGAAGUACCCGACAUGAGGUACGGAUGAGAAGGUACAUUAGCAU
- apparent Kd [1]: 15.6 nM
- apparent Kd [2]: 25.3 nM

Sequence: GACAAGUGAGGAUAUCUGAUGUCUAACUUCGGUUAGACAUCAGAGAAGGCACAUGAGGAUCACCCAUGUCUGUC
- apparent Kd [1]: 30.7 nM
- apparent Kd [2]: 20.8 nM

Sequence: GAUACGUCAGGAUAUCUGAUGUCUAACUUCGGUUAGACAUCAGAGAAGGGACAUGAGGAUCACCCAUGUAUCAA
- apparent Kd [1]: 42.6 nM
- apparent Kd [2]: 56.7 nM

Sequence: CGGUCGAUGUAAGGAUAUCGACUGGAUAACAGUCGAGAAGGUACAUGAGGAUCACCCAUGUAAUCCAAUAAUAAAUAACGACCG
- apparent Kd [1]: 11.4 nM
- apparent Kd [2]: 23.2 nM

Sequence: CAGCAAUGUAAGAAGGCUGCUCCGAUUAGGAGCAGAGGAUAUUACAUGAGGAUCACCCAUGUAUAAAAUAAUAGCUGAAAUAAU
- apparent Kd [1]: 6.37 nM
- apparent Kd [2]: 7.69 nM

Sequence: GAUGACAUGAGGAUCACCCAUGUGAUGGUUUGAGGUGGUUACAGAAGGGACGUAUAGUGGUGUGGUCAGGAUAUGUAGAAUCCU
- apparent Kd [3]: 125 nM
- apparent Kd [4]: 50.9 nM

Sequence: AAAACGAAAGUCGAACGAUGUAGCAGAAGGACAUGAGGAUCACCCAUGUCAGCUGUAACAGCCAUGUAGGAUAUGCUACAUUUU
- apparent Kd [1]: 5.47 nM
- apparent Kd [2]: 6.35 nM

Sequence: UUUGAGUUCCGAGGCCGCGAGUUCACAGAAGGCAUUAUUACAUGAGGAUCACCCAUGUGGGUACAUGAGGAUAUGUGAUAUGCG
- apparent Kd [3]: 20.8 nM
- apparent Kd [4]: 6.55 nM

Sequence: ACACAUGAGGAUCACCCAUGUAGUAAUAGCUUCCGGACCUCACAGGAUAUAUGCAAGUUCGUUGCGUAGAAGGGUGAACUCUAA
- apparent Kd [3]: 89 nM
- apparent Kd [4]: 92.5 nM

Sequence: CCUAAAAGGAAGGAUAUGCUAGACGAAAGUCUAGCAGAAGGUCCUACAUGAGGAUCACCCAUGUGUCCUAUAGG
- apparent Kd [1]: 48.5 nM
- apparent Kd [2]: 59.4 nM

Sequence: CCCGCUGGAGGAUAUGCACUACGUGUGUUUUCUUUUGAGGCACAUGAGGAUCACCCAUGUAGAAGGCCACGCGG
- apparent Kd [1]: 97.6 nM
- apparent Kd [2]: 430 nM

Sequence: AUAAAACAUGAGGAUCACCCAUGUAGAAAUAUGGGAGGAUAUACAAAGACGAAAGUCAAAGUAGAAGGCCUAAAAG
- apparent Kd [3]: 127 nM
- apparent Kd [4]: 33.5 nM

Sequence: AAAACUGAAGGAUAUGCCAGGGUGAGAGCUGGUGACGUUUAACAUGAGGAUCACCCAUGUAGAAGGUCAAAACA
- apparent Kd [1]: 15.3 nM
- apparent Kd [2]: 17 nM

Sequence: GUAGCAUAAUCAGGAUAUUCAGCGAAUAGAUAGACAUGAGGAUCACCCAUGUGGCGAAAGCCUCGGGAGAAGGGAUAAUGCUAC
- apparent Kd [3]: 168 nM
- apparent Kd [4]: 54 nM

Sequence: UUUAAUUAGUAAGGAUAUACUAGUGAUUAACUUGUAGAAGGUACAGUCUUAUGUAUAACAAAUUAACAUGAGGAUCACCCAUGU
- apparent Kd [3]: 9.54 nM
- apparent Kd [4]: 8.3 nM

Sequence: UGUCACGUAGUAGGAUAUGACAUGAGGAUCACCCAUGUUAACUCUAACCUCGAGGAUCGUCAUGGUCAGAAGGACUCAGACAAG
- apparent Kd [1]: 209 nM
- apparent Kd [2]: 75.9 nM

Sequence: AAGGAUAGAGGAUAUACAUAGAUACAGAUUCAUGUAAUCCUACAUGAGGAUCACCCAUGUAGAAGGCUAUCCUA
- apparent Kd [1]: 15.8 nM
- apparent Kd [2]: 58.3 nM

Sequence: AUAUCUUGUCGAGGAUAUGUUGUAUUGAUCUGAAAACAUGAGGAUCACCCAUGUAUACGGUGGGAACAGAAGGUGGAUGUAGAA
- apparent Kd [1]: 318 nM
- apparent Kd [2]: 356 nM

Sequence: UGAGCCUCGUGAGGAUAUACAUGAGGAUCACCCAUGUAAUAGGAUGAACGGUGGAAACACCGAAUGUAGAAGGCACGAGGCUCA
- apparent Kd [1]: 82.2 nM
- apparent Kd [2]: 869 nM

Sequence: GUGCCUUGGGAGAAGGCCCAAUGCAAAGCAUAGGGAGGAUAUUCAUAUAAUAAAUAAACAUGAGGAUCACCCAUGUGGCACAAA
- apparent Kd [3]: 479 nM
- apparent Kd [4]: 33.3 nM

Sequence: GCGGAGGGUACAGGAUAUCGUCCUUAGUUGGUACGAGAAGGGUAGCGCUGCCACAUGAGGAUCACCCAUGUGCCCAAACUAAAA
- apparent Kd [3]: 159 nM
- apparent Kd [4]: 201 nM

Sequence: CAGUUUUGAGGAUAUCCAUCCUCCUACAUGAGGAUCACCCAUGUUUCCCUCUGGGUUUUCGGAGAAGGCAGUUAUC
- apparent Kd [1]: 341 nM
- apparent Kd [2]: 251 nM

Sequence: UCGGCGCGAGGAUAUACGUUUGCUUUUUUGUGUCGUUGCGUACAUGAGGAUCACCCAUGUAGAAGGCGCGCCGC
- apparent Kd [1]: 17.5 nM
- apparent Kd [2]: 83.6 nM

Sequence: UUUCUCGUUGUGAGGAUAUCGUUUUUGUCUCGGAUCGAGAAGGCACAUGAGGAUCACCCAUGUUUGUUGUGGUU
- apparent Kd [1]: 85.1 nM
- apparent Kd [2]: 103 nM

Sequence: GUACCUUAUGAGAAGGCGAUCAUGAAACAUGAUCGAGGAUAUCAUGUAAACAUGAGGAUCACCCAUGUAUGGGUAUUAUGGUAA
- apparent Kd [3]: 31.8 nM
- apparent Kd [4]: 10.2 nM

Sequence: CGGGCUGCUGUGAGGAUAUGCCUGUGGGUGCGUGGGUAGAAGGCACAUGAGGAUCACCCAUGUCCUGCGGCUCG
- apparent Kd [1]: 736 nM
- apparent Kd [2]: 537 nM

Sequence: GACUGCAGAGGAUAUACAUGAGGAUCACCCAUGUGAGAUGCCUGACAGGUGUUGCUGAGUAGAAGGCUGCACUG
- apparent Kd [1]: 14.1 nM
- apparent Kd [2]: 21 nM

Sequence: GGGCUGUCAGGAUAUUGAUCGUGAUCGGAAAUGAUCGUGAUCGAGAAGGGACAUGAGGAUCACCCAUGUGGCCC
- apparent Kd [1]: 30.8 nM
- apparent Kd [2]: 33 nM

Sequence: UGGUACAUCAUAGGAUAUCGUGUGUAAACAUGAGGAUCACCCAUGUCAUCCGAGAGUAUAUCGACCGAGAAGGGUGAUGUACCU
- apparent Kd [3]: 24.1 nM
- apparent Kd [4]: 33.3 nM

Sequence: AAAAUGUGAGGAUAUCACGGAACUCCGCGUGACGGAGCUCCUGAGAAGGCACAUGAGGAUCACCCAUGUCCUGU
- apparent Kd [1]: 52.8 nM
- apparent Kd [2]: 276 nM

Sequence: AAGAAGUGAGGAUAUACGCGAACAAAAAAAAAAAAGAAAGCGUAGAAGGCACAUGAGGAUCACCCAUGUCCAAA
- apparent Kd [1]: 27.2 nM
- apparent Kd [2]: 36.3 nM

Sequence: CGUUUUCACAUUUUAGUGUUUUAUACAGAAGGCCAUACACAUGAGGAUCACCCAUGUCAGGAAUUGGAGGAUAUGUUAUUGACG
- apparent Kd [3]: 5.92 nM
- apparent Kd [4]: 4.85 nM

Sequence: CGAUAACAUAGUUAUCCGUAGCGAACAUGAGGAUCACCCAUGUAGGAUAUGUUACUAAACUAGUAACAGAAGGACAUGAGUAUU
- apparent Kd [1]: 154 nM
- apparent Kd [2]: 407 nM

Sequence: GUAGCAUAGACAGGAUAUUCAUAUAAUAAAUAAACAUGAGGAUCACCCAUGUGGCGAAAGCCUUGGGAGAAGGGUCAAUGCUAC
- apparent Kd [3]: 1070 nM
- apparent Kd [4]: 82.1 nM

Sequence: GCCGAACAUGAGGAUCACCCAUGUCUGGGUAAUCAAGGAUAUGGGAAGGCUUUGCCAUGACCAGAAGGUGGUUAUC
- apparent Kd [3]: 209 nM
- apparent Kd [4]: 23.1 nM

Sequence: AUACUCAUGUAAGGAUAUGCAGCCGUUUCGGCUGCAGAAGGUACUAAAAUACAUGAGGAUCACCCAUGUCUCUCGCAUUGCGAG
- apparent Kd [3]: 753 nM
- apparent Kd [4]: 117 nM

Sequence: ACAAGAUCAGGAUAUACAUGAGGAUCACCCAUGUUUAUCAAAAAAAAACUUUCUUUAUGUAGAAGGGAUCUUGU
- apparent Kd [1]: 13.8 nM
- apparent Kd [2]: 13.6 nM

Sequence: UUGAAGUCAUCAGGAUAUAGUAUAAAAGACAUAUAUUUUUUCAAACAUGAGGAUCACCCAUGUCGCUAGAAGGGAUUAUAGAUU
- apparent Kd [1]: 47.3 nM
- apparent Kd [2]: 41.3 nM

Sequence: CACCGUUAACUAGGAUAUAGUACAUGAGGAUCACCCAUGUAAUAAAUGAGAAUUUCGGAUGUAUGCUAGAAGGAGUAAAUCGGC
- apparent Kd [1]: 62.8 nM
- apparent Kd [2]: 64.4 nM

Sequence: GCGUAAUAGGUGUAGCUAGUCGUGCAAGAAGGGUGGUGAACAUGAGGAUCACCCAUGUGGUCAGUACAGGAUAUUGCUAUACGC
- apparent Kd [3]: 542 nM
- apparent Kd [4]: 130 nM

Sequence: UUGGACGUCGUAGGAUAUGUAGGAUAUUCCUACAUGAGGAUCACCCAUGUUGACAUGGAAGAAGGACAUAAGGACGAUGUCCAU
- apparent Kd [3]: 27.4 nM
- apparent Kd [4]: 4.15 nM

Sequence: GGGUUUGGAGGAUAUACAAUCCCGGGCCGAAAGGUUUGGGUACAUGAGGAUCACCCAUGUAGAAGGCCGGGCCC
- apparent Kd [1]: 19.2 nM
- apparent Kd [2]: 27.3 nM

Sequence: GUAGCUAUCGGAGGAUAUUUAUACCGGAAACGGACAUGAGGAUCACCCAUGUGGCGAAAGCCUUGGGAGAAGGCCGAUAGCUAC
- apparent Kd [3]: 29.7 nM
- apparent Kd [4]: 4.23 nM

Sequence: GCCUGCUGGCGAGGAUAUUCUGUGCGGUUCCAGCUCGUGUCUGUUACAUGAGGAUCACCCAUGUGGGAGAAGGUGUCUGUGGCC
- apparent Kd [1]: 6 nM
- apparent Kd [2]: 5.73 nM

Sequence: UGUCGUAGCAGAGGAUAUUACAUGAGGAUCACCCAUGUAUGAACCAAUAGCUGGAAACAGCAAUGUAAGAAGGCUGCUCCGACA
- apparent Kd [1]: 13.2 nM
- apparent Kd [2]: 158 nM

Sequence: AAAAAUGGAGGAUAUACAUGAGGAUCACCCAUGUGUGACUAUACUAUGCGCUCUUCAGGUAGAAGGCCAAAAAA
- apparent Kd [1]: 28.4 nM
- apparent Kd [2]: 39.4 nM

Sequence: CGCAUGCGUAGUAUUAGUUGCUGACAGGAUAUGACAUGAGGAUCACCCAUGUGAAAUAAGAAGAGUCAGAAGGGUCACGAUGCG
- apparent Kd [1]: 16.8 nM
- apparent Kd [2]: 9.58 nM

Sequence: UCUGUUCAAGGAUAUGCGUAAUGUGUUACGGCACGAGGUCUACAUGAGGAUCACCCAUGUAGAAGGUGAUCAGA
- apparent Kd [1]: 21.5 nM
- apparent Kd [2]: 22.2 nM
